Results published in ChEMBL document CHEMBL3085664, “Structure-activity relationship of imidazopyridinium analogues as antagonists of neuropeptide s receptor” (J Med Chem, 2013).

Columns and labels:
[1] = target: T1, Neuropeptide S receptor (Homo sapiens, UniProt Q6W5P4); test: Antagonist activity at neuropeptide S receptor (unknown origin) expressed in CHO cells assessed as cAMP level after 30 mins by […] assay; format: functional, cell-based; conditions: read-out: IC50
T1 sequence (Q6W5P4 whole entry): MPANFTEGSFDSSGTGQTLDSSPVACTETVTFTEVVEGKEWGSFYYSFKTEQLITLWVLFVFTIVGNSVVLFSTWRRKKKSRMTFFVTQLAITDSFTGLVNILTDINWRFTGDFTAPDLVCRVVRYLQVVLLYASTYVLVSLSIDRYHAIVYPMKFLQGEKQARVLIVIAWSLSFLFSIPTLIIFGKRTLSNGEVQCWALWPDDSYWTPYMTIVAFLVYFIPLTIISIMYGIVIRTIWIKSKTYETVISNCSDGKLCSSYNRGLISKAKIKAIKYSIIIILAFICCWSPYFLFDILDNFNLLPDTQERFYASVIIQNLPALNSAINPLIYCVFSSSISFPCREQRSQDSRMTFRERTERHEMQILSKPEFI
Method in brief: (§1)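 CHO cells stably expressing NPSR, 1800 cells/well in 1536-well format, seeded overnight at 37°C in medium without Geneticin. Stimulation buffer (PBS, 0.1% BSA, 0.05% Tween-20, 500µM Ro 20-1724, EC80 NPS) was added for 30 min at 37°C. cAMP was read by HTRF (d2-cAMP/cryptate anti-cAMP in lysis buffer, 30 min). IC50 is the mean with SD of two independent experiments, each run in duplicate.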

[2] = Metabolic stability in mouse liver microsomes assessed as compound remaining after 30 mins in presence NADPH; format: ADME, Microsome; conditions: read-out: Stability
Method in brief: (§2)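 Compound was incubated with mouse liver microsomes, and percent parent remaining was determined at 15, 30 and 60 min. Values are means from a single experiment run in duplicate.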

[3] = target: T1, Neuropeptide S receptor; test: Antagonist activity at neuropeptide S receptor (unknown origin) expressed in CHO cells assessed as inhibition of NPS-induced ERK activation after 20 mins by HTRF assay; format: cell-based
[4] = Metabolic stability in mouse liver microsomes assessed as compound remaining after 30 mins in absence NADPH; format: ADME, Microsome; conditions: read-out: Stability; method in brief: as §2
[5] = target: T1, Neuropeptide S receptor; test: Antagonist activity at neuropeptide S receptor (unknown origin) expressed in CHO cells assessed as inhibition of NPS-induced calcium mobilization after 10 mins by fluorescence assay; format: functional, cell-based; conditions: read-out: IC50
Method in brief: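 CHO-NPSR cells, 2000/well in 1536-well plates, incubated overnight, then loaded with no-wash calcium dye for 1 h at 37°C. Compound in DMSO was added for 10 min. Baseline fluorescence was recorded 6 s at 1 Hz, then EC80 NPS in stimulation buffer was added and recording continued 4 min at 1 Hz on a kinetic reader. IC50 is the mean with SD of two independent experiments in duplicate.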

[6] = target: T1, Neuropeptide S receptor; test: Displacement of [125I]Tyr10-NPS from human neuropeptide S receptor expressed in CHO cells after 1.5 hrs by liquid scintillation counting; format: cell-based
Method in brief: (§3)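 Whole CHO cells stably expressing human NPSR at 90–95% confluency in 24-well plates. Cells were incubated with 0.15 nM [125I]Y10-NPS plus increasing compound or unlabeled NPS in DMEM/0.1% BSA, 20°C, 1.5 hr. Nonspecific binding was defined with 1 µM unlabeled human NPS. Cells were washed, lysed in 1 N NaOH and counted by liquid scintillation. IC50 from one experiment in duplicate.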

[7] = Metabolic stability in mouse liver microsomes assessed as compound remaining after 15 mins in presence NADPH; format: ADME, Microsome; conditions: read-out: Stability; method in brief: as §2
[8] = target: T1, Neuropeptide S receptor; test: Displacement of [125I]Tyr10-NPS from neuropeptide S receptor (unknown origin); method in brief: as §3
[9] = Metabolic stability in mouse liver microsomes assessed as compound remaining after 60 mins in presence NADPH; format: ADME, Microsome; conditions: read-out: Stability; method in brief: as §2
[10] = Metabolic stability in mouse liver microsomes assessed as compound remaining after 60 mins in absence NADPH; format: ADME, Microsome; conditions: read-out: Stability; method in brief: as §2
[11] = Metabolic stability in mouse liver microsomes assessed as compound remaining after 15 mins in absence NADPH; format: ADME, Microsome; conditions: read-out: Stability; method in brief: as §2
[12] = Chemical stability of the compound in phosphate-buffered saline after 48 hrs; format: physicochemical; conditions: buffer
Method in brief: (§4)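 Compound was held in Hank's balanced buffer solution or PBS for 48 hours and checked for decomposition to other species.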

[13] = target: T1, Neuropeptide S receptor; test: Antagonist activity at neuropeptide S receptor (unknown origin) assessed as cAMP level by cell based assay; format: functional; method in brief: as §1
[14] = target: T1, Neuropeptide S receptor; test: Antagonist activity at neuropeptide S receptor (unknown origin) assessed as intracellular calcium level by cell based assay; format: functional
Method in brief: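 CHO cells stably expressing NPSR were seeded at 2000 cells/well and incubated overnight at 37 °C, 5% CO2. They were loaded with no-wash calcium dye for 1 h, then preincubated with compound in DMSO for 10 min. Stimulation used NPS at EC80 in PBS/0.1% BSA/0.05% Tween-20 with 500 µM Ro 20-1724. Kinetic fluorescence was read at 1 Hz: 6 s baseline, then 4 min. IC50 is the mean ± SD of two independent experiments, each in duplicate.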

[15] = Chemical stability of the compound in HBBS buffer after 48 hrs; format: physicochemical; method in brief: as §4

Compound | IC50 [1] [nM] | remaining at 0.5 h [2] [%] | IC50 [3] [nM] | remaining at 0.5 h [4] [%] | IC50 [5] [nM] | IC50 [6] [nM] | remaining at 0.25 h [7] [%] | IC50 [8] [nM] | remaining at 1 h [9] [%] | remaining at 1 h [10] [%] | remaining at 0.25 h [11] [%] | Stability [12] | IC50 [13] [nM] | IC50 [14] [nM] | Stability [15]
CCC(C)(CCN1CCOCC1)N(Cc1cc2ccccc2n(C)c1=O)C(=O)C1CCCCC1 (centres undefined) | 1.2 | 0 | 11 | 97 | 55 | 6.7 | 0 | 1.3 | 0 | 94 | 103 |  |  |  | 
Cc1c(P(=S)(c2ccccc2)c2ccccc2)[n+]2ccccc2n1C.[I-] | 1700 |  | 30 |  | 51 |  |  | 84 |  |  |  | Stable | 1700 | 51 | Stable
